Data set [1] is described as follows: Half-life, determined by incubation at 37 degree celsius in PBS (pH 7.4).
Data set [2] relates to L1210. Kind of data set: Compound was tested in vitro for alkylating activity against L1210 leukemia cells in tumor bearing mice. Format: functional, Mus musculus. The method in brief: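 4-(4-Nitrobenzyl)pyridine alkylation measured after 120 min at 37 °C, pH 6.4. Activity expressed relative to BCNU (set at 1.00). Three determinations per compound.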
Data set [3] deals with L1210. The data set can be described thus: Compound was tested in vitro for cytotoxicity against L1210 leukemia cells in tumor bearing mice. As to conditions: Mus musculus, read-out: ED50 (the source's name). The data set is classed as functional. Summed up:
(§1)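 Mouse L1210 cells grown in suspension in Fischer's medium with 10% horse serum, 37 °C, 5% CO2. Exponential-phase cells at 2 × 10⁴ cells/mL exposed to compound. Cell number counted against drug-free control after 24, 48 and 72 h. ED50 (concentration inhibiting growth by 50%) estimated from dose-response curves from replicate independent experiments.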

Data set [4] has as its system L1210. The data set can be described thus: Compound was tested in vitro for carbomoylating activity against L1210 leukemia cells in tumor bearing mice. Format: functional, Mus musculus. Summed up:
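Extent of carbamoylation of 5'-amino-5'-deoxythymidine measured after incubation with nitrosourea for 6 h at 37 °C in phosphate-buffered saline. Activity expressed relative to BCNU (set at 1.00). Three determinations per compound.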

Data set [5] deals with L1210. The data set can be described thus: Compound was tested in vitro for cytotoxicity against L1210 leukemia cells in tumor bearing mice. Format: functional. The settings on record: Mus musculus, read-out: ED50 (the source's name). The method in brief: as §1
Data set [6] deals with L1210. The data set can be described thus: Effect on the maximum weight loss of mice bearing L1210 leukemia at a dose of 40 mg/kg on days 6-8.
Data set [7] concerns L1210. Kind of data set: Effect on the survival time of mice bearing L1210 leukemia at a dose of 40 mg/kg on 30th day. Format: functional, Mus musculus.
In data set [8] the test system is L1210. Kind of data set: Effect on the survival time of mice bearing L1210 leukemia at a dose of 20 mg/kg on 30th day. Format: functional, Mus musculus.
In data set [9] the test system is L1210. The data set can be described thus: Effect on the maximum weight loss of mice bearing L1210 leukemia at a dose of 20 mg/kg. The settings on record: Mus musculus.
In data set [10] the test system is L1210. Kind of data set: Effect on the maximum weight loss of mice bearing L1210 leukemia at a dose of 80 mg/kg on days 11. Format: functional, Mus musculus.
In data set [11] the test system is L1210. The data set can be described thus: Effect on the survival time of mice bearing L1210 leukemia at a dose of 40 mg/kg. Format: functional, Mus musculus. The method in brief:
(§2)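 L1210 ascites cells from 7-day growths in donor CDF1 female mice were diluted in isotonic saline, and about 10^5 cells were injected i.p. Drug was given as one i.p. injection in isotonic saline, 24 h after implantation. Groups held five or six weight-matched mice, with saline vehicle controls. T/C × 100 = treated/control survival time in dying animals; >60-day survivors counted.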

The test system of data set [12] is L1210. Kind of data set: Effect on the survival time of mice bearing L1210 leukemia at a dose of 80 mg/kg on 30th day. Format: functional, Mus musculus.
Data set [13] has as its system L1210. The data set can be described thus: Effect on the survival time of mice bearing L1210 leukemia at a dose of 20 mg/kg. Format: functional, Mus musculus. Summed up:
as §2

The subject of data set [14] is L1210. The data set can be described thus: Effect on the survival time of mice bearing L1210 leukemia at a dose of 80 mg/kg. Format: functional, Mus musculus. Summed up: as §2
The subject of data set [15] is L1210. Kind of data set: Effect on the maximum weight loss of mice bearing L1210 leukemia at a dose of 40 mg/kg on days 5-8.
The subject of data set [16] is L1210. The data set can be described thus: Effect on the maximum weight loss of mice bearing L1210 leukemia at a dose of 80 mg/kg on days 9. The data set is classed as functional, Mus musculus.

Turning to `Cc1cn(C2CC(NC(=O)N(CCCl)N=O)C(CO)O2)c(=O)[nH]c1=O` (stereo not given), the half-life (in general, how long it takes for the measured level to halve) in data set [1] was determined as 37.3 min. The values for the Activity in the data set with L1210 [2] and in the data set with L1210 [4] were 2 and 0.85, respectively. The EC50 in the data set on L1210 [3] was found to be 1.5 µM.

Regarding `NC1CC(n2cc(F)c(=O)[nH]c2=O)OC1CO` (stereo not given), the EC50 in the data set with L1210 [3] is 15 µM.

Compound `O=NN(CCCl)C(=O)NCCCl` [CARMUSTINE] showed a half-life in data set [1] of 50 min. Moreover, the Activity in the data set on L1210 [2] and in the data set on L1210 [4] was 1 each time. Also, the EC50 in the data set on L1210 [3] was determined as 4 µM.

Regarding `O=NN(CCCl)C(=O)N[C@@H]1CC(n2ccc(=O)[nH]c2=O)O[C@@H]1CO` (stereo not given in full), the EC50 in the data set with L1210 [5] was 12.5 µM. For the same compound, the half-life in data set [1] was 27.3 min. The Max weight loss in the data set on L1210 [6] is recorded as 2%; with L1210 [9] it was “None”; in the data set with L1210 [10], 21%. The Body weight is reported as 22.1 g with L1210 [7]; 22 g in the data set with L1210 [8]; 19 g in the data set with L1210 [11]; 20.8 g in the data set on L1210 [12]; 18.8 g in the data set with L1210 [13]; 19.5 g with L1210 [14]. For the same compound, the Activity turned out to be 1.65 in the data set on L1210 [2] and 0.85 in the data set with L1210 [4]. Moreover, the Average survival days with L1210 [11] worked out at 31; with L1210 [13] it was 20.4; in the data set on L1210 [14] it was 8.3. Further, the figures for the T/C with L1210 [11], with L1210 [13] and with L1210 [14] were 369%, 243% and 99%, respectively. In addition, the Weight change was found to be 5% in the data set on L1210 [11], 9% with L1210 [13] and 13% with L1210 [14].

As to `N[C@H]1C[C@H](n2ccc(=O)[nH]c2=O)O[C@@H]1CO`, the EC50 in the data set with L1210 [3] is 18 µM.

For `Cc1cn([C@H]2C[C@H](N)[C@@H](CO)O2)c(=O)[nH]c1=O` [3-AMINO- 3-DEOXYTHYMIDINE], in the data set with L1210 [3], the EC50 was 0.8 µM.

As to `O=NN(CCCl)C(=O)N[C@@H]1CC(n2cc(F)c(=O)[nH]c2=O)O[C@@H]1CO` (stereo not given in full), the values for the Max weight loss in the data set on L1210 [15], in the data set on L1210 [16] and with L1210 [9] were 3%, 14% and “None”, respectively. The same compound registered a half-life in data set [1] of 36.1 min. Besides, the Body weight is given as 22.1 g with L1210 [7]; 22 g with L1210 [8]; 19.5 g with L1210 [11]; 21.3 g in the data set on L1210 [12]; 26.1 g in the data set with L1210 [13]; 20.5 g with L1210 [14]. Moreover, the values for the Activity in the data set with L1210 [2] and in the data set on L1210 [4] were 1.78 and 0.77, respectively. In the data set with L1210 [3], the EC50 worked out at 2.5 µM. Besides, the Average survival days in the data set on L1210 [11] was 14; in the data set with L1210 [13] it was 18.7; in the data set with L1210 [14], 9. Besides, the T/C (as a rule, the result in the treated group divided by that in the control group, in per cent) stood at 167% with L1210 [11], 223% in the data set with L1210 [13] and 107% with L1210 [14]. The Weight change in the data set with L1210 [11] is listed as 5%; with L1210 [13] it was 4%; in the data set with L1210 [14] it was 4%.

(Values after ChEMBL document CHEMBL1123489, “Antineoplastic activity of 3'-(chloroethyl)nitrosourea analogues of 2'-deoxyuridine and 2'-deoxy-5-fluorouridine” (J Med Chem, 1986).)
